Data on 11 compounds can be found in ChEMBL document CHEMBL1122840, “SAR studies in the field of calcium(II) antagonists. Effect of modifications at the tetrasubstituted carbon of verapamil-like compounds” (1985).

Molecules are shown by their SMILES.

Experiment [1] is filed under the species Cavia porcellus. Nature of the experiment: Heart rate of isolated guinea pig heart at dose 0.005 (ug/heart). The experiment is classed as functional. The method, boiled down:
(§1)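 Rate was derived from the left ventricular pressure tracing of the perfused heart. Drug dissolved in perfusion liquid was given as a 1-min side-arm injection into the aortic inflow cannula after 30-min stabilization, at constant volume. Six preparations per compound; values expressed as mean, SE and percent of basal for each dose.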

For experiment [2], the species on record is Cavia porcellus. Nature of the experiment: Left ventricular pressure of isolated guinea pig heart at dose 5 (ug/heart). The experiment is classed as functional, Cardiac ventricle. In short, it runs like this: (§2)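 Perfused heart, 30-min stabilization, then a 1-min constant-volume injection of drug dissolved in perfusion liquid via a side arm of the aortic inflow cannula. Six preparations per compound; mean, SE and percent of basal value were calculated for each dose.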

The species named for experiment [3] is Cavia porcellus. Kind of experiment: Heart rate of isolated guinea pig heart at dose 0.5 (ug/heart). The class given is functional. The method, boiled down:
as §1

The species named for experiment [4] is Cavia porcellus. Kind of experiment: Coronary perfusion pressure of isolated guinea pig heart at dose 0.005 (ug/heart). The class given is functional. The method, boiled down:
(§3)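 Heart perfused via an aortic inflow cannula; coronary perfusion pressure was recorded in that cannula with a pressure transducer. After 30-min stabilization, drug dissolved in perfusion liquid was injected through a side arm over 1 min, at constant volume. Six preparations per compound; mean, SE and percent of basal value were calculated for each dose.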

For experiment [5], the species on record is Cavia porcellus. Nature of the experiment: Left ventricular pressure of isolated guinea pig heart at dose 0.5 (ug/heart). The class given is functional, Cardiac ventricle. The method, boiled down: as §2
The species entered for experiment [6] is Cavia porcellus. Nature of the experiment: Coronary perfusion pressure of isolated guinea pig heart at dose 5 (ug/heart). The class given is functional. The method, boiled down:
as §3

Experiment [7] is filed under the species Cavia porcellus. Kind of experiment: Left ventricular pressure of isolated guinea pig heart at dose 0.005 (ug/heart). The class given is functional, Cardiac ventricle. In short, it runs like this:
as §2

The species named for experiment [8] is Cavia porcellus. Nature of the experiment: Left ventricular pressure of isolated guinea pig heart at dose 0.05 (ug/heart). The class given is functional, Cardiac ventricle. The method, boiled down: as §2
For experiment [9], the species on record is Cavia porcellus. Kind of experiment: Heart rate of isolated guinea pig heart at dose 5 (ug/heart). The experiment is classed as functional. The method, boiled down: as §1
Experiment [10] is filed under the species Cavia porcellus. Nature of the experiment: Heart rate of isolated guinea pig heart at dose 0.05 (ug/heart). The class given is functional. The method, boiled down:
as §1

The species named for experiment [11] is Cavia porcellus. Kind of experiment: Coronary perfusion pressure of isolated guinea pig heart at dose 0.05 (ug/heart). The class given is functional. The method, boiled down: as §3
Experiment [12] is filed under the species Cavia porcellus. Nature of the experiment: Coronary perfusion pressure of isolated guinea pig heart at dose 0.5 (ug/heart). The class given is functional. In short, it runs like this:
as §3

For experiment [13], the species on record is Cavia porcellus. Kind of experiment: Coronary perfusion pressure of isolated guinea pig heart at dose 5 ug/heart). The class given is functional. In short, it runs like this: as §3

Consider `COc1ccc(CCN(C)CCCC(C#N)(c2ccccc2)c2ccccc2)cc1OC.[O-][Cl+3]([O-])([O-])O`, for which the HR amounted to 162 beats min-1 in the experiment listed under Cavia porcellus [1], 159.8 beats min-1 in the experiment listed under Cavia porcellus [3], 158.3 beats min-1 in the experiment filed under Cavia porcellus [9] and 160.2 beats min-1 in the experiment listed under Cavia porcellus [10]. Also, the LVP in the experiment listed under Cavia porcellus [2] is reported as 26.8 mmHg; in the experiment listed under Cavia porcellus [5] it was 27.8 mmHg; in the experiment filed under Cavia porcellus [7], 31.6 mmHg; in the experiment filed under Cavia porcellus [8] it was 28.6 mmHg. The CPP in the experiment filed under Cavia porcellus [4] was 73 mmHg; in the experiment filed under Cavia porcellus [6], 68.7 mmHg; in the experiment listed under Cavia porcellus [11], 72.6 mmHg; in the experiment listed under Cavia porcellus [12], 71.2 mmHg.

As to `COc1ccc(CCN(C)CCCC(C#N)(c2ccc(OC)c(OC)c2)C(C)C)cc1OC` (configuration not stated) [VERAPAMIL], the HR in the experiment filed under Cavia porcellus [1] came out at 210 beats min-1; in the experiment filed under Cavia porcellus [3], 200.3 beats min-1; in the experiment listed under Cavia porcellus [9], 188 beats min-1; in the experiment filed under Cavia porcellus [10], 203.8 beats min-1. The LVP turned out to be 13 mmHg in the experiment listed under Cavia porcellus [2], 21.5 mmHg in the experiment filed under Cavia porcellus [5], 25.7 mmHg in the experiment filed under Cavia porcellus [7] and 24 mmHg in the experiment filed under Cavia porcellus [8]. Besides, the CPP in the experiment listed under Cavia porcellus [4] came to 51.7 mmHg; in the experiment filed under Cavia porcellus [6] it was 48.8 mmHg; in the experiment listed under Cavia porcellus [11], 50.3 mmHg; in the experiment filed under Cavia porcellus [12], 49.7 mmHg.

On to `COc1ccc(CCN(C)CCCC(c2ccccc2)c2ccccc2)cc1OC.O=C(O)C(=O)O`, for which the HR in the experiment listed under Cavia porcellus [1], in the experiment filed under Cavia porcellus [3], in the experiment filed under Cavia porcellus [9] and in the experiment filed under Cavia porcellus [10] was 152 beats min-1 throughout. Further, the LVP was found to be 66.7 mmHg in the experiment filed under Cavia porcellus [2], 67.4 mmHg in the experiment filed under Cavia porcellus [5], 67.5 mmHg in the experiment filed under Cavia porcellus [7] and 67.5 mmHg in the experiment filed under Cavia porcellus [8]. For the same compound, the CPP was 48 mmHg in the experiment filed under Cavia porcellus [4], 47.3 mmHg in the experiment listed under Cavia porcellus [6], 48 mmHg in the experiment listed under Cavia porcellus [11] and 48.7 mmHg in the experiment filed under Cavia porcellus [12].

Take `COc1ccc(CCN(C)CCCC(c2ccccc2)(c2ccccc2)C(C)C)cc1OC.O=C(O)C(=O)O`: the HR is reported as 155.3 beats min-1 in the experiment listed under Cavia porcellus [1], 150 beats min-1 in the experiment listed under Cavia porcellus [3], 150.7 beats min-1 in the experiment listed under Cavia porcellus [9] and 154.7 beats min-1 in the experiment listed under Cavia porcellus [10]. Also, the LVP in the experiment listed under Cavia porcellus [2] is recorded as 65.3 mmHg; in the experiment filed under Cavia porcellus [5], 66.7 mmHg; in the experiment listed under Cavia porcellus [7], 74.3 mmHg; in the experiment filed under Cavia porcellus [8], 65.3 mmHg. Besides, the CPP in the experiment listed under Cavia porcellus [4] was found to be 46.3 mmHg; in the experiment listed under Cavia porcellus [6], 49.3 mmHg; in the experiment filed under Cavia porcellus [11], 50 mmHg; in the experiment listed under Cavia porcellus [12], 49.3 mmHg.

For the compound `COc1ccc(CCN(C)CCC=C2c3ccccc3-c3ccccc32)cc1OC.O=C(O)C(=O)O`, the HR is 210 beats min-1 in the experiment listed under Cavia porcellus [1], 208 beats min-1 in the experiment filed under Cavia porcellus [3], 208 beats min-1 in the experiment filed under Cavia porcellus [9] and 210 beats min-1 in the experiment filed under Cavia porcellus [10]. Moreover, the LVP in the experiment listed under Cavia porcellus [2] is listed as 54 mmHg; in the experiment listed under Cavia porcellus [5] it was 54 mmHg; in the experiment filed under Cavia porcellus [7] it was 53 mmHg; in the experiment filed under Cavia porcellus [8], 53 mmHg. In addition, the CPP in the experiment listed under Cavia porcellus [4] stood at 50 mmHg; in the experiment filed under Cavia porcellus [6] it was 51 mmHg; in the experiment filed under Cavia porcellus [11], 50 mmHg; in the experiment listed under Cavia porcellus [12] it was 51 mmHg.

For `COc1ccc(CCN(C)C/C=C/C2(C(C)C)c3ccccc3-c3ccccc32)cc1OC.O=S(=O)(O)O`, the HR in the experiment filed under Cavia porcellus [1] worked out at 182.6 beats min-1; in the experiment listed under Cavia porcellus [3] it was 180.6 beats min-1; in the experiment listed under Cavia porcellus [9], 176.6 beats min-1; in the experiment filed under Cavia porcellus [10] it was 177.8 beats min-1. Moreover, the LVP in the experiment filed under Cavia porcellus [2] amounted to 43.2 mmHg; in the experiment filed under Cavia porcellus [5], 44 mmHg; in the experiment filed under Cavia porcellus [7] it was 43.2 mmHg; in the experiment filed under Cavia porcellus [8], 43.2 mmHg. Further, the CPP was found to be 83.8 mmHg in the experiment listed under Cavia porcellus [4], 74.4 mmHg in the experiment listed under Cavia porcellus [6], 82.4 mmHg in the experiment listed under Cavia porcellus [11] and 77 mmHg in the experiment filed under Cavia porcellus [12].

Consider `COc1ccc(CCN(C)CCCC2(C(C)C)c3ccccc3-c3ccccc32)cc1OC.O=S(=O)(O)O`, for which the HR in the experiment listed under Cavia porcellus [1] was found to be 211 beats min-1; in the experiment listed under Cavia porcellus [3], 207 beats min-1; in the experiment filed under Cavia porcellus [9], 204.4 beats min-1; in the experiment filed under Cavia porcellus [10] it was 209 beats min-1. Also, the LVP in the experiment filed under Cavia porcellus [2] was found to be 36 mmHg; in the experiment listed under Cavia porcellus [5], 37 mmHg; in the experiment listed under Cavia porcellus [7], 38.4 mmHg; in the experiment filed under Cavia porcellus [8], 38 mmHg. Further, the CPP is given as 76.4 mmHg in the experiment listed under Cavia porcellus [4], 78.4 mmHg in the experiment filed under Cavia porcellus [6], 78.6 mmHg in the experiment filed under Cavia porcellus [11] and 78.4 mmHg in the experiment filed under Cavia porcellus [12].

As to `COc1ccc(CCN(C)CCCC2(C#N)c3ccccc3-c3ccccc32)cc1OC.[O-][Cl+3]([O-])([O-])O`, the HR stood at 213 beats min-1 in the experiment listed under Cavia porcellus [1], 203 beats min-1 in the experiment filed under Cavia porcellus [3], 194.8 beats min-1 in the experiment filed under Cavia porcellus [9] and 208 beats min-1 in the experiment listed under Cavia porcellus [10]. For the same compound, the LVP in the experiment listed under Cavia porcellus [2] is 38.5 mmHg; in the experiment filed under Cavia porcellus [5], 38.7 mmHg; in the experiment filed under Cavia porcellus [7], 47.2 mmHg; in the experiment listed under Cavia porcellus [8], 41.8 mmHg. For the same compound, the CPP in the experiment filed under Cavia porcellus [13] is on record as 43.8 mmHg; in the experiment listed under Cavia porcellus [4] it was 47.7 mmHg; in the experiment filed under Cavia porcellus [11] it was 45.2 mmHg; in the experiment filed under Cavia porcellus [12], 45 mmHg.

As for `COc1ccc(CCN(C)CCCC2c3ccccc3-c3ccccc32)cc1OC.O=C(O)C(=O)O`, the HR turned out to be 150 beats min-1 in the experiment filed under Cavia porcellus [1], 150 beats min-1 in the experiment filed under Cavia porcellus [3], 149.3 beats min-1 in the experiment listed under Cavia porcellus [9] and 150 beats min-1 in the experiment listed under Cavia porcellus [10]. Further, the LVP is recorded as 89.3 mmHg in the experiment filed under Cavia porcellus [2], 91.2 mmHg in the experiment filed under Cavia porcellus [5], 88.5 mmHg in the experiment filed under Cavia porcellus [7] and 89.5 mmHg in the experiment listed under Cavia porcellus [8]. Besides, the CPP in the experiment listed under Cavia porcellus [4] is given as 52 mmHg; in the experiment filed under Cavia porcellus [6], 51.3 mmHg; in the experiment listed under Cavia porcellus [11], 52 mmHg; in the experiment filed under Cavia porcellus [12] it was 56 mmHg.

`COc1ccc(CCN(C)CCC=C(c2ccccc2)c2ccccc2)cc1OC.O=C(O)C(=O)O`: the HR in the experiment listed under Cavia porcellus [1], in the experiment filed under Cavia porcellus [3], in the experiment filed under Cavia porcellus [9] and in the experiment filed under Cavia porcellus [10] was 150 beats min-1 in each case. The LVP in the experiment filed under Cavia porcellus [2] turned out to be 75.7 mmHg; in the experiment filed under Cavia porcellus [5], 75.7 mmHg; in the experiment filed under Cavia porcellus [7], 75.7 mmHg; in the experiment filed under Cavia porcellus [8], 75.3 mmHg. Besides, the CPP in the experiment listed under Cavia porcellus [4] amounted to 48 mmHg; in the experiment filed under Cavia porcellus [6], 47.3 mmHg; in the experiment listed under Cavia porcellus [11], 51 mmHg; in the experiment filed under Cavia porcellus [12], 47.3 mmHg.

As for `COc1ccc(CCN(C)CCCC2(C#N)c3ccccc3-c3ccccc32)cc1OC.O=C(O)C(=O)O`, the HR stood at 211.5 beats min-1 in the experiment listed under Cavia porcellus [1], 206 beats min-1 in the experiment filed under Cavia porcellus [3], 205 beats min-1 in the experiment filed under Cavia porcellus [9] and 209.7 beats min-1 in the experiment listed under Cavia porcellus [10]. Besides, the LVP in the experiment listed under Cavia porcellus [2] is listed as 39.5 mmHg; in the experiment filed under Cavia porcellus [5] it was 41.3 mmHg; in the experiment filed under Cavia porcellus [7], 43.3 mmHg; in the experiment listed under Cavia porcellus [8], 41.7 mmHg. Also, the CPP in the experiment listed under Cavia porcellus [4] is given as 44.2 mmHg; in the experiment filed under Cavia porcellus [6], 41.2 mmHg; in the experiment filed under Cavia porcellus [11], 42 mmHg; in the experiment filed under Cavia porcellus [12] it was 42 mmHg.
